# In the library only some 2.1% were active in any assay of this set; here they are far more common.
# GSK3A inh: human GSK-3 alpha kinase inhibition. P49840. hit rate 0.1% among 320,000. inhibition, % at 10 µM. ADP-Glo luminescence, 60 min. AID 2650;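 active = more than half of replicates show inhibition above 20%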;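 note: GST-tagged GSK-3 alpha with peptide substrate and 25 µM ATP; 0% = DMSO neutral wells and 100% = GW8510 positive control wells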
# MEKK2 WT-MEK5: raises or lowers MEK5 binding to wildtype human MEKK2 PB1 domain | bead flow cytometry, Alexa488-MEK5 binding to MEKK2 WT; actives lie on both sides | binding response (% of control), % at 10 µM | hit rate 1.1% among 290,000; in the data active = binding response below about 67% or above about 130%
# STK33 kinase inh: inhibitors of human STK33 kinase. Q9BYT3. inhibition, % at 10 µM. hit rate 0.073% among 320,000. purified STK33, MBP phosphorylation, ADP-Glo luminescence;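 active = inhibition at or above 25%, using the most active replicate where run in duplicate; inactive = inhibition below 25%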
# Target sequence (Q9BYT3 whole entry, looked up): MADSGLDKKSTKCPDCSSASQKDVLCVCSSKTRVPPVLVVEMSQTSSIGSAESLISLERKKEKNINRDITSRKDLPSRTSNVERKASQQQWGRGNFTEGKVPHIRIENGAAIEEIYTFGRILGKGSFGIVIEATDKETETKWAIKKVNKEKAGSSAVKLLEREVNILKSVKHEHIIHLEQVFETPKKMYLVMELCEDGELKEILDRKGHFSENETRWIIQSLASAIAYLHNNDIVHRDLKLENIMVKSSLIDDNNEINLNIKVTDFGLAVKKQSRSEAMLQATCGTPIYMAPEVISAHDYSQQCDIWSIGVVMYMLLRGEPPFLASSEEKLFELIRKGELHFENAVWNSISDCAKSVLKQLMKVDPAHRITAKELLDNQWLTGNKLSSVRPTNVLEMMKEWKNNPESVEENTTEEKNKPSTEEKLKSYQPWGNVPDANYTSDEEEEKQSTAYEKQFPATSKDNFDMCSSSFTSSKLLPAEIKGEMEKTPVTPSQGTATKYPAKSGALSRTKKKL
# MEKK3 PB1 HTS: raises or lowers MEK5 binding to the human MEKK3 PB1 domain; hit rate 1.4% among 290,000; AID 1529; Q99759; bead-based flow cytometry, Alexa488-MEK5 binding to MEKK3; actives lie on both sides; 0 = blocked by unlabeled MEK5, 100 = vehicle; binding response (% of control), % at 10 µM;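 active = binding response more than 3 SD above or below the average of its plate-row segment, actives on both sides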;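 note: Alexa488 bead fluorescence after subtracting the streptavidin-only scavenger bead signal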
# MEKK2 mut-MEK5: signal of MEK5 binding to mutant human MEKK2 PB1 domain. bead flow cytometry, Alexa488-MEK5 binding to MEKK2 mutant. percent response, % at 10 µM. hit rate 0.35% among 290,000; in the data active = percent response above about 24%, passing the limit was not always enough
# GSK3B inh: human GSK3beta kinase inhibition; GST-GSK3beta kinase, ADP-Glo luminescence, 60 min; active compounds read low; activity score (negative = inhibition), % at 10 µM; hit rate 0.038% among 300,000; AID 2097;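 active = more than half of replicate wells score below -50%, meaning over 50% inhibition versus plate controls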;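 note: 0% = median DMSO wells and -100% = median GW8510 positive control wells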
#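 Test system: GST-tagged human GSK3beta kinase, cell-free; evaluation: activity score scaled between in-plate DMSO and GW8510 controls; measured by: ADP-Glo luminescence; incubation: 60 min reaction, RT; benchmarks: DMSO and 20 µM GW8510; reagent: peptide substrate plus 25 µM ATP (final); medium: Tris/MgCl2 kinase buffer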
# MEKK2wt confirm: raises or lowers MEK5 binding to wildtype human MEKK2, retest; hit rate 2.4% among 5,900; binding response (% of control), % at 10 µM; bead flow cytometry, Alexa488-MEK5 binding to MEKK2 WT; actives lie on both sides; shares compounds with MEKK3 PB1 HTS; in the data active = binding response below about 16% or above about 210%; inactive = in between
# MEKK2mut confirm: signal of MEK5 binding to mutant human MEKK2, retest. bead flow cytometry, Alexa488-MEK5 binding to MEKK2 mutant. hit rate 2% among 5,900. percent response, % at 10 µM. shares compounds with MEKK3 PB1 HTS. AID 1893; in the data active = percent response mostly above about 71%, no sharp cut-off; inactive = mostly below about 38%;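 note: higher means compound restores mutant binding toward wildtype level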
# MEKK3 confirm: MEKK3-MEK5 PB1 inhibition, single concentration confirmation | shares compounds with MEKK3 PB1 HTS | bead flow cytometry, Alexa488-MEK5 binding to MEKK3; active compounds read low | binding response (% of control), % at 10 µM | hit rate 1.8% among 5,900;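 active = binding response below 72% of control, or above a set upper limit, though filed actives all read lower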;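 note: 100% = DMSO only wells and 0% = binding blocked by excess unlabeled MEK5; lower values mean stronger disruption of MEK5 binding to MEKK3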
# Starred values were filed as active, the others as inactive; . = not tested or not shown; [ ] = another dose, or the depositor's remark.
SMILES,GSK3A inh,MEKK2 WT-MEK5,STK33 kinase inh,MEKK3 PB1 HTS,MEKK2 mut-MEK5,GSK3B inh,MEKK2wt confirm,MEKK2mut confirm,MEKK3 confirm
CC(=O)Nc1ccc(S(=O)(=O)N2C(=O)c3cccc4cccc2c34)cc1,-1,108,-2,105,7,-2,.,.,.
O=C(NCCc1c[nH]c2ccccc12)c1cnccn1,1,76,0,74*[inhibitor],-3,6,105,3,101
CN1CCN(c2ccc(NC(=O)c3ccc(-c4ccc(Cl)cc4)o3)cc2)CC1,2,171*,0,108,43*,-7,195,72*,114
COCCN(C(=S)Nc1cccc(C)c1)C(C)c1cccs1 (stereo not given),-1,107,-1,117,1,2,.,.,.
CCN1CCN(Cc2ccc(NC(=O)c3cc(NC(=O)c4cncc(-c5ccc(C#N)cc5)c4)cc(OC)c3)cc2C(F)(F)F)CC1,2,189*,1,118,131*,-4,129,16,38*
Cc1ccnc(NS(=O)(=O)c2ccc(NC(=O)c3ccc(Br)o3)cc2)n1,-2,118,2,130*,1,3,97,-9,97
Cc1cc(C)c(S(=O)(=O)N2CCN(C(=O)c3cc4ccccc4oc3=O)CC2)c(C)c1,3,.,0,.,.,.,.,.,.
CC(C)(C)OC(=O)NC1CNNC1=O (stereo not given),-3,.,0,.,.,.,.,.,.
COc1cc(O)c(C(CCN2CCN(c3ccccc3)CC2)c2ccc(N(C)C)cc2)c(OC)c1 (stereo not given),-2,151*,-1,123,9,1,143,19,104
O=C(CSCc1ccc(Br)cc1)N=Nc1c(O)[nH]c2ccccc12,-1,112,-1,146*,1,0,105,4,101
CSC(=NC#N)N1CCN(c2cccc(Cl)c2)CC1,0,94,0,93,-10,4,.,.,.
Cc1cc(-c2ccc(Cl)cc2)n2ncnc2n1,2,59,1,50*[inhibitor],-39,1,101,-3,95
O=C(CN1CCCN(S(=O)(=O)c2ccc(Br)cc2)CC1)Nc1ccc2c(c1)OCO2,.,0.0*[inhibitor],.,1.0*[inhibitor],-9,-2,105,-2,97
Cc1nc(SC(C)C(=O)NC2CCCCC2C)c2c(C)c(C)sc2n1 (stereo not given),1,93,0,97,-6,1,.,.,.
Cc1ccc(-c2nc(SCC(=O)Nc3cc(S(=O)(=O)N4CCCCC4)ccc3Cl)n[nH]2)cc1,0,113,-1,111,2,1,.,.,.
CCCCn1c(SCC(=O)NC2CCCC2)nnc1-c1ccco1,2,94,-2,97,-3,1,.,.,.
CS(=O)(=O)N(CC(=O)NCc1ccc(Cl)cc1)C1CCCCC1,-1,100,-1,98,4,-3,.,.,.
C=CCOc1ccc(CN(C)C(=O)c2ccc(CNS(=O)(=O)c3ccc(C)c(C)c3)cc2)cc1,-4,.,0,.,.,.,.,.,.
COc1ccc(N(C(=O)c2ccco2)C(C(=O)NC2CCCC2)c2ccc(OC)c(OC)c2)cc1 (stereo not given),0,98,0,101,1,-4,.,.,.
Cc1nc(CS(=O)(=O)c2ccc(Cl)cc2)sc1C(=O)O,0,129,0,129*,23,-1,101,-4,101
O=C(CNC1C(=O)Nc2ccccc21)Sc1ccccc1 (stereo not given),2,3.0*[inhibitor],0,2.0*[inhibitor],-20,-4,97,-3,105
O=C1Cc2ccccc2Sc2cc(OCCCN3CCCCC3)ccc21,24,108,1,75*[inhibitor],1,-4,118,-1,99
CCCCC(CC(O)COCCC)c1n[nH]c(=S)n1-c1ccccc1 (stereo not given),0,106,-4,128*,-1,-2,106,5,101
O=C(N/N=C/C=C/c1ccccc1[N+](=O)[O-])c1cc(-c2cccnc2)nc2ccccc12,.,90,9,65*[inhibitor],-2,1,103,3,106
CC1Cc2ccccc2N1C(=O)Cn1cnc2c1c(=O)n(C)c(=O)n2C (stereo not given),2,107,6,104,9,-15,.,.,.
SMILES,GSK3A inh,MEKK2 WT-MEK5,STK33 kinase inh,MEKK3 PB1 HTS,MEKK2 mut-MEK5,GSK3B inh,MEKK2wt confirm,MEKK2mut confirm,MEKK3 confirm
CC(C)n1c(SCC(=O)N2c3ccccc3Sc3ccccc32)nc2c1c(=O)n(C)c(=O)n2C,.,-3.0*[inhibitor],.,1.0*[inhibitor],-21,0,99,-3,104
CCN(Cc1ccccc1)S(=O)(=O)c1c[nH]c(C(=O)OC)c1,-1,102,0,100,-1,-2,.,.,.
CN(C)CCCNc1cc(-c2ccccc2)nc2cc(-c3cccc(F)c3)nn12,-2,192*,0,108,40*,4,179,35,105
COc1ccc2ccc(C(C)(C(C)=O)C(=O)OC(C)C)cc2c1 (stereo not given),-1,.,1,.,.,.,.,.,.
Cc1ccc(CSc2nnc(C)c(=O)n2N)cc1,-2,101,-1,131*,-1,1,102,2,100
Cc1coc2cc3oc(=O)c(CCC(=O)N4CCC(C(=O)O)(c5ccccc5)CC4)c(C)c3cc12,-1,103,0,103,5,4,.,.,.
CS(=O)(=O)N(CC(=O)N1CCc2ccccc2C1)Cc1ccc(Cl)cc1,-4,101,0,100,0,4,.,.,.
Cc1ccc(/C=N/Nc2cn[nH]c(=O)n2)o1,0,97,1,106,-9,1,.,.,.
CCC(CC)C(=O)Nc1nnc(S(=O)(=O)Nc2ccc(OC)cc2)s1,-4,103,0,100,5,6,.,.,.
COCCNC(=O)Cn1nc(Cc2ccncc2)c2ccccc2c1=O,-5,110,-1,104,3,-5,.,.,.
C=CCN1C(=O)/C(=c2\sc3nc(=O)c(Cc4ccccc4)nn3c2=O)c2ccccc21,-4,-4.0*[inhibitor],0,95,-2,5,89,-2,91
COC(=O)c1cc(C(=O)OC)cc(N2C(=O)CC(NNC(=O)c3ccc(C)cc3)C2=O)c1 (stereo not given),0,89,-2,61*[inhibitor],-1,0,102,4,102
CCN(CC(=O)Nc1ccccc1-c1ccccc1)Cc1nc2ccccc2c(=O)[nH]1,0,72,-1,64*[inhibitor],-3,-2,98,-3,97
